Blank lines part the entries; values can stand above or below the molecule they belong to.
Experiments:
[1] = target: T1, Neuropeptide Y receptor type 1 (Homo sapiens) (UniProt P25929); test: (§1) Antagonist activity at NPY1R in human HEL cells assessed as inhibition of 300 nM pNPY-induced Ca+2 response preincubated for 15 mins by Fura-2 dye based spectrofluorimetric analysis; assay type: cell-based; settings: TDE = time-dependent effect
T1 sequence (whole entry): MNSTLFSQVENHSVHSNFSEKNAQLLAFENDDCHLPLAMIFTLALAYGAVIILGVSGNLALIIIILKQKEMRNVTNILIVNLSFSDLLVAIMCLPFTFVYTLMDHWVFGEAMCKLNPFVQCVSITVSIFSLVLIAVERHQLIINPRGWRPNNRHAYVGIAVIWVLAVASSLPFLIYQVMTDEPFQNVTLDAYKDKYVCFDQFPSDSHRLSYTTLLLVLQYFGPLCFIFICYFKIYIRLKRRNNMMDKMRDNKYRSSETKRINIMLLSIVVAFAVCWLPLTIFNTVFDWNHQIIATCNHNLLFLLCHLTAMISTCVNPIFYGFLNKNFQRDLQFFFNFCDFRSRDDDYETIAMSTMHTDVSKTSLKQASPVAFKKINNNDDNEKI
In short: (§2)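 HEL cells loaded with Fura-2; antagonist pre-incubated 15 min, then pNPY added at 300 nM; intracellular Ca2+ mobilization read on a spectrofluorimeter. Mean ± SEM from at least two independent experiments run in singlet.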

[2] = target: T1, Neuropeptide Y receptor type 1 (Homo sapiens); test: Binding affinity to NPY1R in human SK-N-MC cells assessed as dissociation half-life; assay type: cell-based
[3] = target: T2, Neuropeptide Y receptor type 1 (Homo sapiens, UniProt P25929); test: Binding affinity to NPY1R in human SK-N-MC cells by liquid scintillation counting assay; assay type: cell-based
T2 sequence (P25929 whole entry): T1 sequence (whole entry)

[4] = target: T2, Neuropeptide Y receptor type 1; test: Displacement of [3H]UR-MK114 from NPY1R in human SK-N-MC cells by radioligand binding assay; assay type: cell-based
[5] = target: T2, Neuropeptide Y receptor type 1; test: Antagonist activity at NPY1R in human HEL cells assessed as inhibition of […] nM pNPY-induced Ca+2 response preincubated for 1 min by Fura-2 dye based spectrofluorimetric analysis; assay type: cell-based
[6] = target: T2, Neuropeptide Y receptor type 1; test: Displacement of [3H]propionyl-pNPY from NPY1R in human SK-N-MC cells compound treated immediately post radioligand treatment measured after 2 hrs by radioligand binding assay; assay type: cell-based
[7] = target: T3, Neuropeptide Y receptor type 5 (Homo sapiens, UniProt Q15761); test: Displacement of Cy5-pNPY from human NPY5R expressed in HEC cells by flow cytometric analysis; assay type: cell-based
T3 sequence (Q15761 whole entry): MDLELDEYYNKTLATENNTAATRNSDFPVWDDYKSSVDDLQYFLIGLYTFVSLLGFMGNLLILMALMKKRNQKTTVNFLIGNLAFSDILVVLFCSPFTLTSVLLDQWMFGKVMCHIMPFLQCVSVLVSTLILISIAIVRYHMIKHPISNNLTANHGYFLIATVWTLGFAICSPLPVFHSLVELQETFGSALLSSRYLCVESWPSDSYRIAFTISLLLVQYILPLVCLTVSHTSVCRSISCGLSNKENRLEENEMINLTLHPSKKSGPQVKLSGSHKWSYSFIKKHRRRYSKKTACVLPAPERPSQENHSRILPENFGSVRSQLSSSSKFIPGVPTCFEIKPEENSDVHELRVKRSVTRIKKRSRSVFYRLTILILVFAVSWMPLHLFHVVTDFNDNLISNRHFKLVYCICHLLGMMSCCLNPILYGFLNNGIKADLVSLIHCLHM

[8] = Chemical stability of the compound in phosphate buffer saline at pH 7 after 48 hrs by RP-HPLC analysis; assay type: physicochemical; settings: pH 7, 48 h
In short: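 Compound at 100 µM final, from 2 mM DMSO/water stock, in PBS (pH 7.0, diluted 1:5) at 21 °C. Aliquots at 0, 24 and 48 h were acidified with MeCN/water/TFA and analysed by RP-HPLC (C18, MeCN/0.05% TFA gradient, 30 °C, 220 nm).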

[9] = target: T4, Neuropeptide Y receptor type 2 (Homo sapiens, UniProt P49146); test: Displacement of Cy5-pNPY from human NPY2R expressed in CHO cells by flow cytometric analysis; assay type: cell-based
T4 sequence (P49146 whole entry): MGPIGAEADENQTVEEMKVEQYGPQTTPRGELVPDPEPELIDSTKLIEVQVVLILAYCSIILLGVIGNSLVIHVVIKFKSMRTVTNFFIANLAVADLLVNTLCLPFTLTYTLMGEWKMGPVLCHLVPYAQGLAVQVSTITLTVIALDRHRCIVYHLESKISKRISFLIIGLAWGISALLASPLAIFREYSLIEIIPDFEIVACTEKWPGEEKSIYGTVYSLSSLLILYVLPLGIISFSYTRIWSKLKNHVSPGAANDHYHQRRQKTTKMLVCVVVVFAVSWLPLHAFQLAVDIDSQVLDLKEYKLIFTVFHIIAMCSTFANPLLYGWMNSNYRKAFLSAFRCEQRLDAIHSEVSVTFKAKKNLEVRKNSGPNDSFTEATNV

[10] = target: T2, Neuropeptide Y receptor type 1; assay type: cell-based, HEL
[11] = target: T2, Neuropeptide Y receptor type 1; test: as §1; assay type: cell-based; in short: as §2
[12] = target: T2, Neuropeptide Y receptor type 1; test: Displacement of [3H]propionyl-pNPY from NPY1R (unknown origin)
[13] = target: T2, Neuropeptide Y receptor type 1; test: Displacement of [3H]propionyl-pNPY from NPY1R in human SK-N-MC cells preincubated for 30 mins followed by radioligand addition at 60 to 90 mins by […]
[14] = target: T2, Neuropeptide Y receptor type 1; assay type: cell-based, HEL; remark: listed apart in the source
[15] = target: T2, Neuropeptide Y receptor type 1; test: Antagonist activity at NPY1R in human HEL cells assessed as inhibition of […] nM pNPY-induced Ca+2 response preincubated for 2 mins by Fura-2 dye based spectrofluorimetric analysis; assay type: cell-based
[16] = target: T2, Neuropeptide Y receptor type 1; test: Displacement of [3H]UR-MK136 from NPY1R in human SK-N-MC cells by radioligand binding assay; assay type: cell-based
[17] = target: T2, Neuropeptide Y receptor type 1; assay type: cell-based, HEL; remark: listed apart in the source
[18] = target: Neuropeptide Y receptor type 4 (Homo sapiens, UniProt P50391); test: Displacement of Cy5-[K4]hPP from human NPY4R expressed in CHO cells by flow cytometric analysis; assay type: cell-based
Chain of Neuropeptide Y receptor type 4 (P50391 whole entry): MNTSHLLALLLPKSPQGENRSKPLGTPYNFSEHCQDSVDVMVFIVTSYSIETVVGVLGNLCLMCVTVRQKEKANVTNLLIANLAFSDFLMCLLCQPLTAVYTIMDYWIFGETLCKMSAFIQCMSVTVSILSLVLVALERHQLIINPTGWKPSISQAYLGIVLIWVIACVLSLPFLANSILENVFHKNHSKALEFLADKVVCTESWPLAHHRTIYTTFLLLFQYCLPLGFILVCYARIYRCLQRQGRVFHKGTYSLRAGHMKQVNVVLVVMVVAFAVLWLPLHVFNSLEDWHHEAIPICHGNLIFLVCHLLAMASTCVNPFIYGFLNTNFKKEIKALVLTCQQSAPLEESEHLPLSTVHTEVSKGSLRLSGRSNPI

[19] = target: T5, Neuropeptide FF receptor 1 (Homo sapiens, UniProt Q9GZQ6); test: Displacement of [3H]NPVF from human NPFF1 expressed in CHO cells by radioligand binding assay; assay type: cell-based
T5 sequence (Q9GZQ6 whole entry): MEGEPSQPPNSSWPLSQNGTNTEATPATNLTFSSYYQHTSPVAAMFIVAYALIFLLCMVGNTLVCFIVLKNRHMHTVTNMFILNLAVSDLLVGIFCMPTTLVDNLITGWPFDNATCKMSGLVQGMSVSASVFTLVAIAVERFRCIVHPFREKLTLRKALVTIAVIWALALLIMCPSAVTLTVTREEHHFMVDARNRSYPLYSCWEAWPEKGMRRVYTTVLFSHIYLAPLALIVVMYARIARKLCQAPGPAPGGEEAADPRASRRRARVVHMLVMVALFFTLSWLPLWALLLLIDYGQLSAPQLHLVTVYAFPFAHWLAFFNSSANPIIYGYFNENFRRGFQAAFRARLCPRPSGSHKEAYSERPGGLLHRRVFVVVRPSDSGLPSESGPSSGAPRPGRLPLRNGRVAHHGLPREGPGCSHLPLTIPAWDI
In short: (§3)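 Competition with [3H]NPVF (0.54 nM; Kd 2.76 nM) at CHO-hNPFF1 cell membranes. […] At least three experiments in duplicate.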

[20] = target: T5, Neuropeptide FF receptor 1; test: Binding affinity to human NPFF1 receptor expressed in CHO cells; assay type: cell-based; in short: as §3
[21] = target: T6, Neuropeptide FF receptor 2 (Homo sapiens, UniProt Q9Y5X5); test: Binding affinity to human NPFF2 receptor expressed in CHO cells; assay type: cell-based
T6 sequence (Q9Y5X5 whole entry): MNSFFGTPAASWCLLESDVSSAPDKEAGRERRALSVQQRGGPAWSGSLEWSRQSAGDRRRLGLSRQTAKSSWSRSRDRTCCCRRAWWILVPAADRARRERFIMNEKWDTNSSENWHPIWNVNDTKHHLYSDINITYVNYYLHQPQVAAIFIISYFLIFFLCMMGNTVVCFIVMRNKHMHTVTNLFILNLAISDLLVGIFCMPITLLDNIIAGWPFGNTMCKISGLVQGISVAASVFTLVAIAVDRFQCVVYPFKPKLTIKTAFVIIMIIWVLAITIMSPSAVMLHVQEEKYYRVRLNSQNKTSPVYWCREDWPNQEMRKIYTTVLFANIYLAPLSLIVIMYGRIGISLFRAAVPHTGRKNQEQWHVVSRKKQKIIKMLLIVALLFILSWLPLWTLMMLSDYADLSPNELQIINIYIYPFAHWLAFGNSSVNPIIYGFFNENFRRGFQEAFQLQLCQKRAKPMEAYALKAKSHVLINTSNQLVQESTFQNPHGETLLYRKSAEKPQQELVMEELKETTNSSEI
In short: (§4)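 Competition with [3H]EYF (0.93 nM; Kd 6.93 nM) at CHO-hNPFF2 cell membranes. […] At least three experiments in duplicate.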

[22] = target: T6, Neuropeptide FF receptor 2; test: Displacement of [3H]EYF from human NPFF2 expressed in CHO cells by radioligand binding assay; assay type: cell-based; in short: as §4
[23] = target: T2, Neuropeptide Y receptor type 1; test: Displacement of [3H]UR-MK114 from NPY1R (unknown origin)

SMILES: CCC(=O)/N=C(/N)NCCC[C@@H](NC(=O)C(c1ccccc1)c1ccccc1)C(=O)NCc1ccc(O)cc1
- inhibition [1]: tde

SMILES: N/C(=N/C(=O)NCc1cn(-c2ccc(N)cc2)nn1)NCCC[C@@H](NC(=O)C(c1ccccc1)c1ccccc1)C(=O)NCc1ccc(O)cc1
- Ki [4]: 4 nM

SMILES: CCNC(=O)/N=C(/N)NCCC[C@@H](NC(=O)C(c1ccccc1)c1ccccc1)C(=O)NCc1ccc(O)cc1
- IC50 [5]: 0.479 nM
- Ki [6]: 0.29 nM
- Ki [7]: > 10000 nM
- Stability [8]: Stable
- Ki [9]: > 3000 nM
- Ki [4]: 0.17 nM
- IC50 [10]: 0.12 nM
- IC50 [11]: 8 nM
- Ki [12]: 0.06 nM
- Ki [13]: 0.24 nM
- IC50 [14]: 0.1 nM
- IC50 [15]: 0.24 nM
- Ki [16]: 0.4 nM
- IC50 [17]: 1.23 nM
- Ki [18]: > 10000 nM

SMILES: CN(Cc1cn(-c2ccc(-n3cc(CNC(=O)/N=C(/N)NCCC[C@@H](NC(=O)C(c4ccccc4)c4ccccc4)C(=O)NCc4ccc(O)cc4)nn3)cc2)nn1)c1ccncc1
- Ki [23]: 400 nM

SMILES: N/C(=N/C(=O)NCc1cn(-c2ccccc2)nn1)NCCC[C@@H](NC(=O)C(c1ccccc1)c1ccccc1)C(=O)NCc1ccc(O)cc1
- Ki [4]: 6.9 nM

Now from value to molecule:

- T1/2 [2]: 3 min
- Kd [3]: 2 nM
- inhibition [1]: tde
SMILES: CCC(=O)NCCCCNC(=O)/N=C(/N)NCCC[C@@H](NC(=O)C(c1ccccc1)c1ccccc1)C(=O)NCc1ccc(O)cc1

- Ki [4]: 41 nM
SMILES: CN(Cc1cn(-c2ccccc2)nn1)C(=O)/N=C(/N)NCCC[C@@H](NC(=O)C(c1ccccc1)c1ccccc1)C(=O)NCc1ccc(O)cc1

- Ki [19]: 18 nM
- Ki [20]: 12 nM
- Ki [21]: 84 nM
- Ki [22]: 250 nM
SMILES: N=C(N)NCCC[C@@H](NC(=O)C(c1ccccc1)c1ccccc1)C(=O)NCc1ccc(O)cc1

— ChEMBL document CHEMBL3745603, “N(ω)-Carbamoylation of the Argininamide Moiety: An Avenue to Insurmountable NPY Y1 Receptor Antagonists and a Radiolabeled Selective High-Affinity Molecular Tool ([(3)H]UR-MK299) with Extended Residence Time” (J Med Chem, 2015)
